SMILES strings stand for the structures. pIC50: −log10 of the molar value.

For series [1], the system named is HeLa. The series is described as follows: The compound was tested for its ability to enhance the cytotoxicity of ACNU toward HeLa S3 cells at 10 uM dose. It counts as functional, Homo sapiens. A digest of the protocol: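 HeLa S3 cervical tumour cells (AGAT activity 418 fmol/mg protein) pretreated 2 h with test compound […], then exposed to increasing ACNU concentrations. Dose-modifying factor = IC50 for ACNU alone divided by IC50 for compound pretreatment followed by ACNU.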

In series [2] the target is T1, Methylated-DNA--protein-cysteine methyltransferase (Homo sapiens, UniProt P16455).
T1 sequence (P16455 whole entry): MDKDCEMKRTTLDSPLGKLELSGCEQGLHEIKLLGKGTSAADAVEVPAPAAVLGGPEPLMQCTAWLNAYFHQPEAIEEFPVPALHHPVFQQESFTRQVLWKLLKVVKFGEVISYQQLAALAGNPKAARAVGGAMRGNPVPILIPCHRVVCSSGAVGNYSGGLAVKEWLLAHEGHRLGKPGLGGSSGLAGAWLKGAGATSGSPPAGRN
The series is described as follows: In vitro inhibitory activity against human O6-alkylguanine-DNA alkyltransferase (AGAT).

Series [3] has as its system HeLa. Nature of the series: The compound was tested for its ability to enhance the cytotoxicity of ACNU toward HeLa S3 cells at 1 uM dose. Format: functional, Homo sapiens. In outline:
(§1)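 HeLa S3 cervical tumour cells (AGAT activity 418 fmol/mg protein) pretreated with test compound for 2 h at 0.01, 0.1, 1 or 10 μM, then exposed to increasing ACNU concentrations. Cytotoxicity measured by a previously reported method. Dose-modifying factor = IC50 for ACNU alone divided by IC50 for compound pretreatment followed by ACNU.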

The nature of series [4]: The compound was tested for its ability to enhance the cytotoxicity of ACNU toward HeLa S3 cells at 10 uM dose; 'b' means toxicity appeared at this dose. Format: cell-based. Particulars: human. A digest of the protocol: as §1
In series [5] the test system is HeLa. Nature of the series: The compound was tested for its ability to enhance the cytotoxicity of ACNU toward HeLa S3 cells at 0.1 uM dose. Format: functional, Homo sapiens. In outline: as §1
Series [6] deals with HeLa. The series is described as follows: The compound was tested for its ability to enhance the cytotoxicity of ACNU toward HeLa S3 cells at 0.01 uM dose. Format: functional, Homo sapiens. In outline:
as §1

Regarding `Nc1cc(OCc2ccccc2)nc(N)n1`, the Dose-modifying factor in the series with HeLa [1] is reported as 1. In addition, the pIC50 in series [2] was 3.77.
`Nc1nc(N)c([N+](=O)[O-])c(OCc2ccccc2)n1`: the Dose-modifying factor is listed as 4 in the series with HeLa [3], “Toxicity appeared at this dose” in series [4] and 1.2 in the series on HeLa [5].
The matching figures for `Nc1nc(N)c([N+](=O)[O-])c(OCc2ccncc2)n1`: 3.9, “Toxicity appeared at this dose” and 1.2.
As to `Nc1nc(N)c(N=O)c(OCc2ccc(F)cc2)n1`, the Dose-modifying factor with HeLa [3] is given as 9.2; in series [4], “Toxicity appeared at this dose”; in the series with HeLa [5] it was 5.8; with HeLa [6], 1.4.
`Nc1nc(N)c([N+](=O)[O-])c(OCc2ccccc2F)n1`: the Dose-modifying factor in the series with HeLa [3] was 1.1; in series [4] it was “Toxicity appeared at this dose”; in the series with HeLa [5], 1.
The matching figures for `Nc1nc(N)c([N+](=O)[O-])c(OCc2ccc(F)cc2)n1`: 5.1, “Toxicity appeared at this dose” and 1.5.
The corresponding values for `Nc1nc(N)c([N+](=O)[O-])c(OCc2ccccn2)n1` are 1, “Toxicity appeared at this dose” and 1.
The corresponding values for `Nc1nc(N)c([N+](=O)[O-])c(OCc2cccc(F)c2)n1` are 4.8, “Toxicity appeared at this dose” and 1.2.
With `Nc1nc(N)c(N=O)c(OCc2ccncc2)n1`, the Dose-modifying factor in the series with HeLa [3] is listed as 7.3; in series [4], “Toxicity appeared at this dose”; in the series on HeLa [5], 2.9; in the series on HeLa [6] it was 1.
As for `Nc1nc(N)c([N+](=O)[O-])c(OCc2cccnc2)n1`, the Dose-modifying factor in the series on HeLa [3] is 3.6; in series [4], “Toxicity appeared at this dose”; in the series with HeLa [5], 1.2.
As to `Nc1nc(N)c(N=O)c(OCc2ccccc2)n1`, the Dose-modifying factor amounted to 8.8 with HeLa [3], 4.3 in the series on HeLa [5] and 1.2 in the series on HeLa [6]. Besides, in series [2], the pIC50 is 6.89.
In the case of `Nc1nc(OCc2ccccc2)c2nc[nH]c2n1` [6-O-BENZYLGUANINE], the results for the Dose-modifying factor in the series with HeLa [3], with HeLa [1] and with HeLa [5] were 4.4, 7.6 and 1.3, respectively.
